Compounds with a hit are over-represented: about 3% of the library has one in this group of screens.
B2AR ag – activates human beta-2 adrenergic receptor causing internalization | P07550 | Am2.2-beta2AR cells, FAP receptor internalization, flow cytometry | response, % (no concentration beside the values) | 0.43% of 340,000 active;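 active means response above a set limit, near 3 SD of response in nonfluorescent compounds, cut at about 42% in these data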
Target sequence (P07550 whole entry, looked up): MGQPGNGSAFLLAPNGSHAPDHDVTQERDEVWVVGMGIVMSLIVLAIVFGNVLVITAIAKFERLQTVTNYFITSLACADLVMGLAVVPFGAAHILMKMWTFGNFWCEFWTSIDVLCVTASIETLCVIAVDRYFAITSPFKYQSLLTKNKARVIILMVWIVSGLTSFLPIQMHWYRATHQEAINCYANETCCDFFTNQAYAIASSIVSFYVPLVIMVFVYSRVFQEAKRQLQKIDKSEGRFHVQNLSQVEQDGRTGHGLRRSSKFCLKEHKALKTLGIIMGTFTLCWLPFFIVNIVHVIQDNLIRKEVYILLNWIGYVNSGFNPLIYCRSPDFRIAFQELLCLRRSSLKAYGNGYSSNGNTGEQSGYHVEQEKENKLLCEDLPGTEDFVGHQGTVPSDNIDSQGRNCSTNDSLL
ABHD5-PLIN5 inh – ABHD5-PLIN5 protein interaction inhibition; Q00G26+Q8WTS1; Split G. princeps luciferase complementation, luminescence, 4 h; inhibition, % at 4 µM; 0.78% of 360,000 active; AID 602281;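 active means inhibition above the mean inhibition across every tested compound plus 3 SD, cut at about 22% in these data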
MC4R barr agon – agonists of human melanocortin 4 receptor (MC4R) beta-arrestin | P32245 | U2OS MC4R beta-arrestin complementation, luminescence; percent of melanotan II response, DMSO zero | activation, % at 8.9 µM | 0.98% of 360,000 active | AID 540308;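 active means activation above a per-plate cutoff, the mean activation of sample wells on that plate plus 3 SD, cut at about 8% in these data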
MC4R antagonist – blocks human MC4R cAMP signaling; 0.48% of 360,000 active; MC4R-expressing cells, MTII-stimulated cAMP, LANCE TR-FRET; AID 540295; inhibition, % at 6.5 µM; P32245;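 active means inhibition above its plate's cutoff, the mean of tested wells on that plate plus 3 SD, cut at about 29% in these data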
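System: U2OS-MC4R stable cell line; Technique: Eu-cAMP/anti-cAMP TR-FRET, emission 671 nm; Repeats: single well per compound; Also added: Melanotan II; Dosing: one concentration, 6.5 µM nominal; Schedule: 30-min compound, 1-h challenge, 1-h detection, room temperature.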
PfGluPho inh – PfG6PD (Plasmodium falciparum) enzyme inhibition; inhibition, % at 20 µM; AID 504690; 0.78% of 350,000 active; PfGluPho enzyme, NADPH resazurin-diaphorase fluorescence;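 active means inhibition reaching at least a set limit at 20 µM in the primary screen, cut at about 59% in these data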
Large screens that a line does not name were inactive.

CCOc1ccc(C(=O)Nc2nc(C)c(C(=O)OC)s2)cc1	MC4R barr agon 8.3
Cc1c(Cc2ccccc2)sc(/N=C/c2c(O)ccc3ccccc23)c1C(N)=O	MC4R barr agon 10.2
CCN(CC)C(=O)C1=C(C)N(Cc2ccccc2)C(=O)C(CC(=O)NCCN2CCOCC2)C1 (centres undefined)	none (no result: B2AR ag)
COc1ccc(C)cc1Nc1n[n+](-c2ccccc2)c(-c2cc(OC)c(OC)cc2Br)s1	none
COc1ccc2cc(C(=O)NCc3ccco3)c(=Nc3ccc(C(=O)O)cc3)oc2c1	none
O=C(COc1ccc2ccccc2c1)Nc1cccnc1Cl	MC4R barr agon 8.3
COc1cc(/C=C(\C#N)C(N)=O)ccc1OS(=O)(=O)c1ccc(C)cc1	none
Cc1ccc(OCC(=O)Nc2ccc(O)c(-c3nc4ccccc4o3)c2)cc1	MC4R barr agon 8.6
O=C(CC1SC2=NCCN2C1=O)Nc1ccccc1 (centres undefined)	none
CCCN1CCCc2cc(CN)ccc21	PfGluPho inh 66
COc1ccc(CNC(=O)C[C@H]2C[C@H](C(=O)N3CCCCC3)[C@@]3(CCc4ccccc4)c4[nH]c5cc(-c6ccco6)ccc5c4CCN3C2=O)cc1OC	ABHD5-PLIN5 inh 45.5
CC(C)(C)c1ccc(C(=O)Nc2ccc(Cl)cc2)cc1	none
NC(c1csc(NC(=O)Nc2ccccc2)n1)C1CCCCC1 (centres undefined)	none (no result: B2AR ag, PfGluPho inh)
Cc1ccc(NC=C(S(=O)(=O)c2ccccc2)S(=O)(=O)c2ccccc2)c(C)c1	none
COC(=O)c1cc(S(=O)(=O)N2CCCCCC2)c[nH]1	none
OCC1(Cc2ccc(F)cc2F)CCCN(CCCc2ccccc2)C1 (centres undefined)	MC4R barr agon 9.5
O=C(NCc1ccccc1)c1ccc(NC(=O)c2ccco2)cc1	none
CCOc1ccc(-n2c(N)c(C(=O)NCc3ccco3)c3nc4ccccc4nc32)cc1	ABHD5-PLIN5 inh 33.1
CCN(CC)c1ccc(/C=C/C(=O)c2cccnc2)cc1	none
COc1ccc(-c2csc(NC(C)=O)n2)cc1OC	none
O=C(CSc1nc2ccccc2n1S(=O)(=O)c1cccc([N+](=O)[O-])c1)NCCc1ccccc1	MC4R barr agon 9.4
Nc1cc(C(=O)N/N=C/c2cccc([N+](=O)[O-])c2)n[nH]c1=O	none
O=C(O)c1cc(-c2cccs2)nc2ccc(F)cc12	none
O=C(O)COc1ccc(/C=C/C(=O)c2ccc(C3CCCCC3)cc2)cc1	MC4R barr agon 8.8
C#CCOCCOCCOCCNc1nc(N2CCN(C(=O)CCCCCCCCCCNC(=O)[C@H]([C@@H](C)CC)n3cc(CCCCN=C(N)N)nn3)CC2)nc(N2CCN(C(=O)CCCCCCCCCCNC(=O)[C@H](CO)n3cc(CCCCCN)nn3)CC2)n1	B2AR ag 52, ABHD5-PLIN5 inh 47, MC4R antagonist 32, PfGluPho inh 64
COc1ccc(OCCCC(=O)Nc2cc(Cl)ccc2-n2cncn2)cc1	none
COc1cc(C=C2Cc3ccccc3C2=O)cc(OC)c1OC	ABHD5-PLIN5 inh 22.3 (no result: B2AR ag, MC4R barr agon, MC4R antagonist, PfGluPho inh)
CC(C)=CC(=O)OCc1cc([N+](=O)[O-])cc2c1OCOC2	none
CCOC(=O)c1c(NC(=O)Cn2cc([N+](=O)[O-])cn2)sc2c1CCC2	MC4R barr agon 9.3
COc1ccc(OCc2nnc(NC(=O)Nc3ccccc3F)s2)cc1	MC4R barr agon 8.3
Cc1cc(NS(=O)(=O)c2ccc(NC(=O)c3ccc([N+](=O)[O-])c(Cl)c3)cc2)no1	none
C#CCOCCOCCOCCNc1nc(N2CCN(C(=O)CCCCCCCCCCNC(=O)[C@H]([C@@H](C)CC)n3cc(CCCCCN)nn3)CC2)nc(N2CCN(C(=O)CCCCCCCCCCNC(=O)[C@H]([C@@H](C)CC)n3cc(CCCCN=C(N)N)nn3)CC2)n1	ABHD5-PLIN5 inh 59, MC4R antagonist 57 (no result: PfGluPho inh)
CC(=O)Nc1ccc(-c2nnc(SCC(=O)Nc3ccc4c(c3)oc3ccccc34)n2C)cc1	none
Cc1ccc2nc(-c3ccc(SCC(=O)Nc4nc(C)cs4)nc3)[nH]c2c1	none
O=C(/C=C/c1ccc2c(c1)OCO2)NCCSCc1cccc(Cl)c1	B2AR ag 44.2
Oc1ccc(C[C@@H]2CNCCN2CC2(c3ccccc3)CC2)cc1	none
COc1ccc(Cl)cc1NC(=O)Cn1nnc(C(=O)NCc2ccc3c(c2)OCO3)c1N	MC4R barr agon 8.6
C#CCOCCOCCOCCNc1nc(N2CCN(C(=O)Cn3cc(CCCCN)nn3)CC2)nc(N2CCN(C(=O)[C@H]([C@@H](C)CC)n3cc(CCCCN)nn3)CC2)n1	none
O=C(NC(=S)Nc1ccc2oc(-c3ccncc3)nc2c1)c1ccccc1F	none
Cc1ccc(C(=O)Nc2ccc(NC(=O)c3cccs3)cc2)cc1[N+](=O)[O-]	none
COC(=O)c1ccccc1NC(=O)c1nc(S(=O)(=O)Cc2ccccc2)ncc1Cl	B2AR ag 51.9
C#CCOCCOCCOCCNc1nc(N2CCN(C(=O)CCCCCCCCCCNC(=O)Cn3cc(CCCCCN)nn3)CC2)nc(N2CCN(C(=O)CCCCCCCCCCNC(=O)Cn3cc(CCCCCN)nn3)CC2)n1	B2AR ag 45, PfGluPho inh 77
Cc1ccc(SCCc2cc[n+](CC(=O)c3ccccc3)cc2)cc1	none
COc1cc(CC(=O)OCc2ccccc2F)cc(OC)c1OC	none
COc1ccc(S(=O)(=O)/N=C2/C=CC(=O)C(C)=C2C)cc1	PfGluPho inh 62
CN(CCOc1ccccc1)C(=O)c1cc(S(=O)(=O)N2CCOCC2)c(Cl)cc1Cl	none (no result: B2AR ag)
CCNC(=S)Nc1ccc2c(c1)oc1ccccc12	none
CCCc1ccc(S(=O)(=O)N/N=C(/C)c2ccc3c(c2)OCO3)cc1	none
O=C(/C=C/c1ccc2c(c1)OCO2)NCCSCc1ccc(Cl)cc1Cl	B2AR ag 96.2
COc1ccc(S(=O)(=O)c2c(N)n(Cc3ccco3)c3nc4ccccc4nc23)cc1	ABHD5-PLIN5 inh 24.5
CCCCCCCCCCOC(=O)Cn1c(COc2ccc(Cl)cc2)[n+](C)c2ccccc21	MC4R barr agon 16.9
O=[N+]([O-])c1ccc(N2CCN(c3ccccc3)CC2)nc1	none
CCCCCCn1c(SCC(=O)OC)nc2c1c(=O)[nH]c(=O)n2C	PfGluPho inh 78
NS(=O)(=O)c1cccc(NC(=O)CSc2nnc(NC3CC3)s2)c1	none (no result: B2AR ag)
O=C(O)CCN1C(=O)/C(=C\c2ccc(-c3nc4ccccc4s3)o2)SC1=S	B2AR ag 55.3
O=C(O)CCCN1C(=O)/C(=C\c2ccco2)SC1=S	none
CCOC(=O)C1=C(O)/C(=C/c2cc(OC)c(OC)c(OC)c2)SC1=Nc1ccc(OC)cc1	MC4R barr agon 8.3
Cc1ccc(NC2CCCN(C(=O)c3ccc(C)c(N4CCNC4=O)c3)C2)cc1C (centres undefined)	none
C#CC(=O)N(c1cccc(OC)c1)C(C(=O)NC1CCCC1)c1cccs1 (centres undefined)	ABHD5-PLIN5 inh 23, MC4R antagonist 35
C#CCSc1nc2sc3c(c2c(=O)n1C)CCC3	MC4R barr agon 9.1
C/C(=N\NC(=O)CCc1ccc(S(=O)(=O)N2CCOCC2)cc1)c1ccccc1Cl	none
O=C(CN1C(=O)NC2(CCCCCC2)C1=O)Nc1ccc(OC(F)(F)F)cc1	none (no result: B2AR ag)

Assay outcomes from PubChem.
